Bioassay records as filed in PubChem.
GASC1 inh = blocks human GASC-1 (KDM4C) demethylase activity. hit rate 0.15% among 96,000. inhibition, % at 12.5 µM. Q9H3R0. AID 720574. GST-KDM4C 2-372, H3K9me3 peptide, LANCE TR-FRET;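 active means mean replicate inhibition above about 25%, with at least 55% of replicates also reaching it, limit read from the data, passing the limit was not always enough; inconclusive means only one of those two conditions met; inactive means neither condition met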
Target sequence (Q9H3R0 2-372 limits assumed): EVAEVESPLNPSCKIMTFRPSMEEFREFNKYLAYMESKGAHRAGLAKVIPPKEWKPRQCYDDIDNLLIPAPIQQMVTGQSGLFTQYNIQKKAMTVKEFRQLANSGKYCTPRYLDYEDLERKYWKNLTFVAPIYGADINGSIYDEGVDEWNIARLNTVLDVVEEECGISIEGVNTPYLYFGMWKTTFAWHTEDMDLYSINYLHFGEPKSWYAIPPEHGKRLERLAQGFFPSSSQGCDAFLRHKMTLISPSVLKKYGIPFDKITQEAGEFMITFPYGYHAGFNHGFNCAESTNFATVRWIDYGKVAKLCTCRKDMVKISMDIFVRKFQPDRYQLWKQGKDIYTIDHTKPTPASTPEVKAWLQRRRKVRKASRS
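Test system – GST-tagged GASC-1 (JMJD2C) catalytic fragment, aa 2-372 · Medium – HEPES buffer, pH 7.5, plus ascorbate · Reagent – H3K9me3 peptide with Fe(II)/2OG · Compound – one test concentration per compound · Timing – 30 min reaction, 60 min detection, RT · Technique – TR-FRET with Eu antibody and ULight streptavidin, EDTA stop · Read-out basis – inhibition from TR-FRET ratio decrease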
IDH1 mut inh = inhibitors of human IDH1 R132H; inhibition, % at 10 µM; hit rate 0.18% among 70,000; AID 624101; O75874; IDH1 R132H reductase, diaphorase/resazurin fluorescence, 60 min; in the data active means inhibition above about 34%; inconclusive means no clear call, values can overlap the other calls; inactive means below about 11%
Target sequence (O75874 whole entry R132H): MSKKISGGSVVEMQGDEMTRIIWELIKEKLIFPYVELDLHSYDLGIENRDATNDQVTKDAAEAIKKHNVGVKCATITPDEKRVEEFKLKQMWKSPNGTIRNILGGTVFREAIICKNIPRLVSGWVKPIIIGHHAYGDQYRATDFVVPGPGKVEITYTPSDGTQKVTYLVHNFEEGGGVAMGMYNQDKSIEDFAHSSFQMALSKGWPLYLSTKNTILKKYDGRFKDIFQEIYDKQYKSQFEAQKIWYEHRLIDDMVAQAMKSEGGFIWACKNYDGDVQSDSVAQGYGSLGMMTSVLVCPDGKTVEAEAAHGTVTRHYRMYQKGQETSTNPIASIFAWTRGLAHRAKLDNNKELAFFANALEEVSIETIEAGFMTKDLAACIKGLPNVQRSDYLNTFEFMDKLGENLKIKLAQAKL
T cruzi growth-1 = blocks T. cruzi growth in NIH3T3 culture; inhibition, % at 8.34 µM; AID 624255; hit rate 5.9% among 77,000; T. cruzi beta-gal in NIH3T3, GalScreen luminescence, 90 h;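 active means mean inhibition above about 93%, with at least 55% of replicates each passing it, limit read from the data, passing the limit was not always enough; inconclusive means only one of those two conditions holds; inactive means neither condition holds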
T cruzi growth-2 = inhibitors of T. cruzi proliferation; T. cruzi beta-gal in NIH3T3, GalScreen luminescence, 90 h; hit rate 72% among 5,600; shares compounds with T cruzi growth-1; inhibition, % at 8.35 µM;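 active means mean replicate inhibition above about 95% and at least 55% of replicates individually reaching it, limit read from the data; inconclusive means only one of the two criteria is met; inactive means neither criterion is met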
T cruzi growth-3 = Trypanosoma cruzi proliferation inhibition | shares compounds with T cruzi growth-1 | T. cruzi beta-gal in NIH3T3, GalScreen luminescence, 90 h | inhibition, % at 2.09 µM | hit rate 21% among 5,600 | AID 651740;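 active means mean inhibition above about 95%, with at least 55% of replicates also reaching it, limit read from the data; inconclusive means meets just one of the two conditions; inactive means meets neither condition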
NIH3T3 tox = kills mouse NIH/3T3 fibroblasts. AID 651742. shares compounds with T cruzi growth-1. NIH/3T3 viability, CellTiter-Glo ATP luminescence, 90 h. cytotoxicity (signal decrease), % at 8.35 µM. hit rate 14% among 5,600;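 active means mean signal decrease across replicates above about 35% based on untreated-well scatter, with enough replicates individually passing, limit read from the data; inconclusive means no rule stated though some were filed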
NIH3T3 tox 2 = cytotoxicity in mouse NIH/3T3 fibroblasts | shares compounds with T cruzi growth-1 | NIH/3T3 viability, CellTiter-Glo ATP luminescence, 90 h | inhibition, % at 24.9 µM | hit rate 56% among 5,600;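 active means mean loss of cell viability signal at or above a set limit, and enough replicates individually reaching it; inconclusive means meets only the mean limit or only the replicate share; inactive means meets neither condition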
Each line names hits and unclear results; the compound was inactive in the other large screens (follow-up assays come after a bar, where shown); ! = not active in a repeat. This excerpt belongs to a sample that is enriched for hits.

CC(=O)N1CCCCN2[C@H](CO)[C@@H](c3ccc(-c4cccc(C)c4)cc3)[C@H]2C1	none (no result: IDH1 mut inh)
CC(C)CC#Cc1ccc2c(c1)O[C@H](CN(C)Cc1ccccn1)[C@@H](C)CN([C@@H](C)CO)S2(=O)=O	T cruzi growth-1 132 | T cruzi growth-2 97 | T cruzi growth-3 114 | NIH3T3 tox inactive | NIH3T3 tox 2 105
CNC[C@H]1Oc2cc(C#Cc3ccccn3)ccc2S(=O)(=O)N([C@H](C)CO)C[C@H]1C	T cruzi growth-1 99 | T cruzi growth-2 109 | T cruzi growth-3 inactive | NIH3T3 tox inactive | NIH3T3 tox 2 inactive
O=C(C[C@H]1CC[C@H]2[C@@H](COC[C@@H](O)CN2C(=O)c2ccccc2)O1)Nc1nccs1	none (no result: IDH1 mut inh)
COc1cccc(S(=O)(=O)N(C)C[C@@H]2Oc3cc(C4=CCCCC4)ccc3S(=O)(=O)N([C@@H](C)CO)C[C@H]2C)c1	none (no result: T cruzi growth-1)
C[C@H]1CN([C@@H](C)CO)C(=O)c2cc(NC(=O)CCCCCC(=O)Nc3ccccc3N)ccc2O[C@@H]1CN(C)S(=O)(=O)c1ccc(F)cc1	none (no result: T cruzi growth-1)
C[C@H](CO)N1C[C@H](C)[C@@H](CN(C)Cc2ccccc2)Oc2cc(/C=C/c3ccccc3)ccc2S1(=O)=O	none
O=C(C[C@@H]1C[C@H]2c3cc(NC(=O)NC4CCCCC4)ccc3O[C@H]2[C@H](CO)O1)NCc1ccccc1	none
C[C@H]1CN([C@@H](C)CO)C(=O)c2cccc(NC(=O)NC3CCCCC3)c2O[C@H]1CN(C)Cc1ccc(C(=O)Nc2ccccc2N)cc1	T cruzi growth-1 inconclusive (no result: IDH1 mut inh) | T cruzi growth-2 101 | T cruzi growth-3 inconclusive | NIH3T3 tox inactive | NIH3T3 tox 2 inconclusive
COc1ccccc1CNC(=O)C[C@H]1CC[C@@H]2[C@H](COC[C@H](O)CN2Cc2cccc(-c3ccncc3)c2)O1	T cruzi growth-1 121 (no result: IDH1 mut inh) | T cruzi growth-2 102 | T cruzi growth-3 inactive | NIH3T3 tox inactive | NIH3T3 tox 2 25
C[C@H](CO)N1C[C@H](C)[C@H](CN(C)C(=O)CC2CC2)Oc2ncc(C#CCC3CCCC3)cc2C1=O	none
C[C@H]1CN([C@@H](C)CO)C(=O)c2cc(C#CCN(C)C)cnc2O[C@H]1CN(C)Cc1cccc(F)c1	none
C[C@H](CO)N1C[C@H](C)[C@H](CN(C)C(=O)Nc2ccccc2)OCCCC[C@H](C)Oc2ccc(NC(=O)Nc3ccccc3)cc2C1=O	none
C[C@@H]1CCCCO[C@@H](CN(C)C(=O)C2CCCCC2)[C@@H](C)CN([C@@H](C)CO)C(=O)c2cc(NS(=O)(=O)c3cccs3)ccc2O1	T cruzi growth-1 110 | T cruzi growth-2 inactive | T cruzi growth-3 inactive | NIH3T3 tox inactive | NIH3T3 tox 2 inactive
COc1ccc(NC(=O)N(C)C[C@H]2Oc3ncc(C#CCC(C)C)cc3C(=O)N([C@H](C)CO)C[C@@H]2C)cc1	none (no result: IDH1 mut inh)
CCC(=O)N(C)C[C@H]1Oc2cc(C#Cc3ccncc3)ccc2S(=O)(=O)N([C@H](C)CO)C[C@H]1C	IDH1 mut inh inconclusive, T cruzi growth-1 107 | T cruzi growth-2 inactive | T cruzi growth-3 inactive | NIH3T3 tox inactive | NIH3T3 tox 2 38
O=C(C1CCCC1)N1CCCCN2[C@@H](CO)[C@@H](c3ccc(-c4cccc(F)c4)cc3)[C@@H]2C1	none (no result: GASC1 inh, IDH1 mut inh)
COc1ccc(S(=O)(=O)N(C)C[C@@H]2Oc3cc(C4=CCCC4)ccc3S(=O)(=O)N([C@H](C)CO)C[C@@H]2C)cc1	T cruzi growth-1 120 | T cruzi growth-2 101 | T cruzi growth-3 inactive | NIH3T3 tox inactive | NIH3T3 tox 2 49
C[C@H](CO)N1C[C@H](C)[C@H](CN(C)C(=O)Nc2ccc(C(F)(F)F)cc2)OCCCC[C@H](C)Oc2ccc(N(C)C)cc2C1=O	T cruzi growth-1 101 (no result: IDH1 mut inh) | T cruzi growth-2 106 | T cruzi growth-3 inactive | NIH3T3 tox inactive | NIH3T3 tox 2 39
CO[C@@H](CN(C)S(=O)(=O)c1ccccc1)[C@@H](C)CN(Cc1ccccc1Cl)[C@@H](C)CO	none
C[C@@H]1CN([C@@H](C)CO)C(=O)c2cccc(NC(=O)C3CCCCC3)c2O[C@@H]1CN(C)Cc1ccc(C(=O)Nc2ccccc2N)cc1	none (no result: IDH1 mut inh)
Cc1cccc(NC(=O)C[C@H]2CC[C@H]3[C@@H](COc4ccc(NC(=O)NC(C)C)cc4C(=O)N3C)O2)c1	none (no result: IDH1 mut inh)
COc1ccc(S(=O)(=O)N(CC(=O)O)C2CCCCC2)cc1Cl	none (no result: GASC1 inh, T cruzi growth-1)
N#Cc1ccc(-c2ccc3c(c2)[C@@H]2[C@@H](CCN2C(=O)Cc2ccccc2)[C@@H](CO)N3)cc1	T cruzi growth-1 98 (no result: IDH1 mut inh) | T cruzi growth-2 100 | T cruzi growth-3 100 | NIH3T3 tox inactive | NIH3T3 tox 2 40
O=C(C[C@@H]1CC[C@H]2[C@@H](COC[C@@H](O)CN2CC2CCOCC2)O1)N1CCOCC1	none (no result: IDH1 mut inh)
C[C@H](CO)N1C[C@H](C)[C@@H](CN(C)C(=O)CC2CC2)Oc2cc(C#CC3CC3)ccc2S1(=O)=O	none
COc1ccc(NC(=O)N(C)C[C@@H]2Oc3ncc(-c4cccc(C(F)(F)F)c4)cc3C(=O)N([C@H](C)CO)C[C@@H]2C)cc1	T cruzi growth-1 103 | T cruzi growth-2 98 | T cruzi growth-3 inactive | NIH3T3 tox inactive | NIH3T3 tox 2 46
COc1ccc(OC)c(S(=O)(=O)N(C)CC(=O)Nc2ccc(F)cc2)c1	none (no result: GASC1 inh, T cruzi growth-1)
C[C@H]1CN([C@@H](C)CO)C(=O)c2cc(NS(=O)(=O)c3cccs3)ccc2O[C@H]1CN(C)Cc1ccc(C(=O)Nc2ccccc2N)cc1	none (no result: IDH1 mut inh, T cruzi growth-1)
Cc1ccc(S(=O)(=O)Nc2ccc3c(c2)C(=O)N([C@H](C)CO)C[C@@H](C)[C@H](CN(C)C(=O)Nc2ccc(C(F)(F)F)cc2)OCCCC[C@@H](C)O3)cc1	none
C[C@H](CO)N1C[C@H](C)[C@@H](CN(C)C(=O)CC2CC2)Oc2cc(C#CCC3CCCC3)ccc2S1(=O)=O	T cruzi growth-1 116 | T cruzi growth-2 inconclusive | T cruzi growth-3 102 | NIH3T3 tox inactive | NIH3T3 tox 2 104
C[C@@H]1CN([C@@H](C)CO)C(=O)c2cc(NS(=O)(=O)c3ccc(F)cc3)ccc2O[C@@H](C)CCCCO[C@H]1CN(C)C(=O)Nc1ccccc1	none (no result: IDH1 mut inh)
CC(=O)N(C)C[C@@H]1Oc2cc(C#Cc3ccccn3)ccc2S(=O)(=O)N([C@@H](C)CO)C[C@@H]1C	none
C[C@@H]1CCCCO[C@H](CN(C)Cc2ccc3c(c2)OCO3)[C@@H](C)CN([C@H](C)CO)C(=O)c2cc(NC(=O)Nc3ccc4c(c3)OCO4)ccc2O1	T cruzi growth-1 inconclusive | T cruzi growth-2 110 | T cruzi growth-3 inactive | NIH3T3 tox inactive | NIH3T3 tox 2 inactive
O=C(Nc1ccc2c(c1)[C@@H]1C[C@H](CC(=O)N3CCc4ccccc4C3)O[C@@H](CO)[C@@H]1O2)C1CCOCC1	none
C[C@@H]1CN([C@@H](C)CO)C(=O)c2cc(NC(=O)NC3CCCCC3)ccc2O[C@@H](C)CCCCO[C@@H]1CN(C)Cc1ccc(C(F)(F)F)cc1	none
COc1ccccc1C(=O)Nc1ccc2c(c1)C(=O)N(C)C[C@H](OC)[C@@H](C)CN[C@@H](C)CO2	none
CC(C)C#Cc1ccc2c(c1)O[C@@H](CN(C)Cc1cccnc1)[C@H](C)CN([C@@H](C)CO)S2(=O)=O	T cruzi growth-1 107 (no result: IDH1 mut inh) | T cruzi growth-2 99 | T cruzi growth-3 inactive | NIH3T3 tox 56 | NIH3T3 tox 2 67
O=C([C@@H]1[C@@H](CO)[C@@H]2Cn3c(cccc3=O)[C@H]1N2CC1CC1)N1CCc2ccccc2C1	T cruzi growth-1 121.4 (no result: IDH1 mut inh) | T cruzi growth-2 inactive | T cruzi growth-3 inactive | NIH3T3 tox inactive | NIH3T3 tox 2 inactive
